ChEMBL document CHEMBL1150122, “A new cytotoxic epothilone from modified polyketide synthases heterologously expressed in Myxococcus xanthus” (J Nat Prod, 2002)
Activity calls are given as the source filed them. The calls are words filed in the database; no cut-off is given here.

Tests used:
HL-60 [1] = experiment: Cytotoxicity against mitoxantrone-resistant human HL60 cells after 3 days by SRB assay; type: functional, cell-based; conditions: HL-60, 72 h
Method in brief: (§1)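 Cells kept in RPMI 1640 with 10% FBS and 2 mM L-glutamine, 37 °C, 5% CO2. Trypsinized cells seeded at 5000–7500 per well; compound added 20 h later across 0.001–1000 nM in growth medium. After 3 days, fixed with 10% TCA (4 °C, 1 h), stained 0.2% SRB/1% acetic acid 20 min, dye extracted with 10 mM Tris base, absorbance read at 515 nm.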

NCI-H460 = experiment: Cytotoxicity against human NCI-H460 cells after 3 days by SRB assay; type: functional, cell-based; conditions: NCI-H460, 72 h; method in brief: as §1
SF-268 = experiment: Cytotoxicity against human SF268 cells after 3 days by SRB assay; type: functional, cell-based; conditions: SF-268, 72 h; method in brief: as §1
NCI/ADR-RES = experiment: Cytotoxicity against human NCI/ADR-RES cells after 3 days by SRB assay; type: functional, cell-based; conditions: 72 h; method in brief: as §1
CCRF-CEM [2] = experiment: Cytotoxicity against camptothecin-resistant human CCRF-CEM cells after 3 days by SRB assay; type: functional, cell-based; conditions: 72 h; method in brief: as §1
CCRF-CEM [3] = experiment: Cytotoxicity against human CCRF-CEM cells after 3 days by SRB assay; type: functional, cell-based; conditions: 72 h; method in brief: as §1
MCF7 = experiment: Cytotoxicity against human MCF7 cells after 3 days by SRB assay; type: functional, cell-based; conditions: MCF7, 72 h; method in brief: as §1
HL-60 [4] = experiment: Cytotoxicity against human HL60 cells after 3 days by SRB assay; type: functional, cell-based; conditions: HL-60, 72 h; method in brief: as §1
Tubulin (Homo sapiens) = Tubulin (Homo sapiens) (UniProt P68371+Q9H4B7+P0DPH7+P68366+Q13509+Q71U36+P04350+Q3ZCM7+P07437+P68363+Q9BQE3+Q6PEY2+Q13885+Q9BVA1+Q9BUF5); experiment: […] in human MCF7 cells at 1 uM after 2 hrs by SDS-PAGE; type: cell-based
Method in brief: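 Confluent MCF-7 cells in 35 mm dishes treated with 1 μM compound for 0, 1 and 2 h at 37 °C. Lysates spun 18000g, 12 min, to separate soluble tubulin (supernatant) from polymerized tubulin (pellet).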

SMILES	IC50 (HL-60 [1]) [nM]	IC50 (NCI-H460) [nM]	IC50 (SF-268) [nM]	IC50 (NCI/ADR-RES) [nM]	IC50 (CCRF-CEM [2]) [nM]	IC50 (CCRF-CEM [3]) [nM]	IC50 (MCF7) [nM]	IC50 (HL-60 [4]) [nM]	Activity (Tubulin (Homo sapiens))
C/C1=C/C[C@@H](/C(C)=C/c2csc(C)n2)OC(=O)C[C@H](O)C(C)(C)C(=O)[C@H](C)[C@@H](O)[C@@H](C)CCC1 [EPOTHILONE D]	10	8	14	30	15	22	8	8	–
CC1=C/C[C@@H](/C(C)=C/c2csc(C)n2)OC(=O)C[C@H](O)C(C)(C)C(=O)[C@H](C)[C@@H](O)[C@@H](C)C\C=C\1	18	34	40	35	11	23	28	25	Active
